Experimental data reported in publication PMC10325562 (Circulation, 2023).
Entries after “also recorded” stand apart in the source; their conditions may differ. Like-named read-outs stand apart in the source and are kept apart here.

How the values were obtained:
Solubility = assay type: physicochemical
[1] = Oral bioavailability in cynomolgus monkeys with permeation enhancer; assay type: in vivo; settings: formulated with an established PE
[2] = Study-003 safety and tolerability; assay type: in vivo, human
monkeys = assay: Safety pharmacology and 1-month repeat-dose toxicity studies, monkeys; assay type: in vivo; settings: safety pharmacology and 1-month repeat-dose toxicity
PCSK9 in human plasma = PCSK9 in human plasma (Homo sapiens, UniProt Q8NBP7); assay: In vitro titration of PCSK9 in human plasma; assay type: binding
Summary of the method: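 Pooled EDTA-anticoagulated plasma (human, n=20 donors; or cynomolgus monkey) spiked with test compound at 0, 0.3, 1, 3, 5, 10, 50, 100, 500 and 1000 nM, from 0.1 mM DMSO stocks. Incubated 30 min at 25°C. Target engagement measured on 50 μL aliquots by affinity capture, enzymatic digestion and LC-MS/MS.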

[3] = Study-001 single oral dose plasma pharmacokinetics; assay type: in vivo, human; settings: 200 mg single dose
[4] = Passive permeability in MDCKII cells; settings: MDCK, pH 7.4
[5] = Study-001 safety and tolerability; assay type: in vivo, human
Summary of the method: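 Single-center, randomized, double-blind, placebo-controlled, single-ascending oral dose study in healthy males aged 18–50. The test compound was given alone, with Labrasol or with sodium caprate. Dosing was fasted except one group after a high-fat breakfast. Escalations were ≥4 days apart, with ≥7-day washout per participant and safety review through ≥24 h. Monitoring covered AEs, physical exam, laboratory safety, 12-lead ECG and vital signs.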

[6] = Standard genotoxicity/mutagenicity assessments
rats = assay: Safety pharmacology and 1-month repeat-dose toxicity studies, rats; assay type: in vivo; settings: safety pharmacology and 1-month repeat-dose toxicity
[7] = Study-003 multiple oral dose plasma pharmacokinetics; assay type: in vivo, human; settings: for Accumulation ratio (Day 14/Day 1) AUC0-24 / Accumulation ratio (Day 14/Day 1) C24 / Accumulation ratio (Day 14/Day 1) Cmax: (90% CI); for level at time molar at 24 h: both, plasma, po; for level at time molar at 24 h / AUC(0-t) / Cmax / Tmax / half-life: human; for AUC(0-t) / Cmax / Tmax / half-life: in vivo
[8] = 10 mg once daily 30 min post-meal + 360 mg sodium caprate, n=6
[9] = 10 mg once daily fasted + 360 mg sodium caprate, n=8
[10] = 20 mg once daily fasted + 360 mg sodium caprate, n=9

Sequence of PCSK9 in human plasma (Q8NBP7 153-692): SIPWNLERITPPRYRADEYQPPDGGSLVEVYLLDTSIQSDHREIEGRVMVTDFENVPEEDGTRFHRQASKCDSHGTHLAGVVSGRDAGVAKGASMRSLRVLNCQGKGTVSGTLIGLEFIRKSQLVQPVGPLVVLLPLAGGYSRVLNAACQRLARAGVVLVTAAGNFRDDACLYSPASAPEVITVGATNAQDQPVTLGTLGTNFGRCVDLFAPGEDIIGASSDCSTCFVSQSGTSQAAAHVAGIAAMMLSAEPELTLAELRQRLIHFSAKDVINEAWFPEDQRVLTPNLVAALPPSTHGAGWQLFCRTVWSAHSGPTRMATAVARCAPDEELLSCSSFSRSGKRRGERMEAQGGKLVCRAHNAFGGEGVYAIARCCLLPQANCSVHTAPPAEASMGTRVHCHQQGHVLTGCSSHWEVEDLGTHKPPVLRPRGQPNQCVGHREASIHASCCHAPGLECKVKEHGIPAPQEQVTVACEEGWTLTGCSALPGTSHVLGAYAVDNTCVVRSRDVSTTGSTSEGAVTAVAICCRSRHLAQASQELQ

COc1ccc(C[C@@H]2NC(=O)[C@H]([C@@H](C)O)NC(=O)[C@@H]3[C@@H]4CCN3C(=O)[C@@H]3Cc5cn(c6ccc(F)cc56)CCCCCCN(Cc5ccc(cc5)CCNC(=O)[C@]5(C)CCCN5C2=O)C(=O)CCC(=O)N[C@@H](C)C(=O)N[C@H](CNC(=O)CCCCC[N+](C)(C)C)C(=O)N[C@@H](Cc2cccc(c2)CNC(=O)CO4)C(=O)N3)cc1 [MK-0616]
solubility (Solubility): 7800 µg/mL
solubility (Solubility; pH 7): > 7000 µg/mL
Oral bioavailability [1]: demonstrated oral bioavailability
Deaths or serious AEs ([2]; Study-003): No deaths or serious AEs
Tolerability ([2]; Study-003, 14 days of daily oral dosing): generally well tolerated
Drug-related AE: dizziness ([2]; Study-003, n=1): 3.2%
Drug-related AE: dry mouth ([2]; Study-003, n=1): 3.2%
Drug-related AE: dyspepsia ([2]; Study-003, n=1): 3.2%
Drug-related AE: flushing ([2]; Study-003, n=1): 3.2%
Drug-related AE: hunger ([2]; Study-003, n=1): 3.2%
Drug-related AE: insomnia ([2]; Study-003, n=1): 3.2%
Drug-related AE: gastroesophageal reflux disease ([2]; Study-003, n=2): 6.5%
Participants with 1 or more drug-related AEs ([2]; Study-003, n=7 of 31): 22.6%
Participants with 1 or more AEs ([2]; Study-003, n=21 of n=31 administered MK-0616): 67.7%
Tolerability (monkeys): well tolerated
IC50 (PCSK9 in human plasma): 2.5 nM
Fold lower Cmax in the absence of 1,800 mg Labrasol vs same dose in the PE [3]: > 5 fold
Papp [4]: 0.71 ×10⁻⁶ cm/s
Deaths or serious AEs ([5]; Study-001): No deaths or serious AEs
Participants with ≥1 AE ([5]; Study-001, n=28 of n=51 administered MK-0616): 54.9%
Tolerability ([5]; Study-001, single-dose oral administration): generally well tolerated
Genotoxicity / mutagenicity [6]: not genotoxic or mutagenic
Tolerability (rats): well tolerated
Accumulation ratio (Day 14/Day 1) AUC0-24 [7, 8]: 1.90 (1.42, 2.55) h•nmol/L
Accumulation ratio (Day 14/Day 1) C24 [7, 8]: 2.01 (1.51, 2.67) nmol/L
Accumulation ratio (Day 14/Day 1) Cmax [7, 8]: 1.60 (1.17, 2.21) nmol/L
Accumulation ratio (Day 14/Day 1) AUC0-24 [7, 9]: 1.46 (1.13, 1.88) h•nmol/L
Accumulation ratio (Day 14/Day 1) C24 [7, 9]: 1.32 (1.03, 1.70) nmol/L
Accumulation ratio (Day 14/Day 1) Cmax [7, 9]: 1.51 (1.15, 1.99) nmol/L
Delay of Day 14 Tmax by low-fat breakfast 30 minutes prior to dose ([7]; 10 mg vs same dose fasting): approximately 6 hours
Accumulation ratio (Day 14/Day 1) AUC0-24 [7, 10]: 1.97 (1.54, 2.54) h•nmol/L
Accumulation ratio (Day 14/Day 1) C24 [7, 10]: 1.81 (1.42, 2.31) nmol/L
Accumulation ratio (Day 14/Day 1) Cmax [7, 10]: 2.04 (1.56, 2.68) nmol/L
Plasma accumulation ([7]; all doses evaluated in Study-003): approximately 2 fold
level at time molar at 24 h ([7]; 20 mg once daily, C24, Day 14, 20 mg once daily fasted + 360 mg sodium caprate, n=9, footnote: median (min, max)): 11.1 nM
level at time molar at 24 h ([7]; 20 mg, C24, Day 1, 20 mg once daily fasted + 360 mg sodium caprate, n=9, geometric mean (95% CI)): 6.13 nM
AUC(0-t) ([7]; AUC0-24, Day 1, 20 mg once daily fasted + 360 mg sodium caprate, statin-treated, n=9, geometric mean (95% CI)): 0.142 µM·h
AUC(0-t) ([7]; AUC0-24, Day 14, 20 mg once daily fasted + 360 mg sodium caprate, n=9, geometric mean (95% CI)): 0.28 µM·h
Cmax ([7]; Day 1, 20 mg once daily fasted + 360 mg sodium caprate, n=9, geometric mean (95% CI)): 7.87 nM
Cmax ([7]; Day 14, 20 mg once daily fasted + 360 mg sodium caprate, n=9, geometric mean (95% CI)): 16.1 nM
Tmax ([7]; Day 14, all fasted doses): < 2 h
Tmax ([7]; Day 14, 20 mg once daily fasted + 360 mg sodium caprate, n=9, median (min, max)): 1.8 h
half-life ([7]; t1/2, Day 14, 20 mg once daily fasted + 360 mg sodium caprate, n=9, geometric mean (% geometric CV)): 244 h
half-life ([7]; t1/2, range, Day 14, across dose regimens): 178 to 244 h
Time to steady state ([7]; once daily dosing, all dosing regimens): by the end of the first week; also recorded: after 1 week
